Laboratory results published in ChEMBL document CHEMBL4342514, “Azole Based Acetohydrazide Derivatives of Cinnamaldehyde Target and Kill Candida albicans by Causing Cellular Apoptosis” (ACS Med Chem Lett, 2020).
Values after ≈ are worked out from the molar mass of the structure shown.

Legend:
Candida albicans [1] = test: Induction of DNA damage in Candida albicans SC5314 assessed as apoptotic cells at 1/2 MIC measured after 3 hrs by TUNEL based confocal microscopy relative to control; assay type: functional
Procedure, shortened: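 SC5314 cells exposed to 1/2 MIC of compound, then TUNEL-labelled with fluorescent dUTP (Ex/Em 488/515 nm) and counterstained with Hoechst 33342 (Ex/Em 350/460 nm). Imaged by confocal laser scanning microscopy and scored as % TUNEL-positive nuclei against untreated control.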

[2] = Hemolytic activity against horse erythrocytes at 4 to 125 ug/ml measured after 3 hrs by spectrophometric analysis; assay type: ADME, cell-based, Equus caballus, Erythrocyte; conditions: read-out: Activity
Procedure, shortened: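 Horse red blood cells exposed to compound. Hemolysis read as absorbance at 450 nm and expressed as % lysis relative to 1% Triton X-100, taken as 100% hemolysis.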

Candida albicans [3] = test: Induction of apoptosis in Candida albicans SC5314 protoplasts assessed as necrotic cells at 1/2 MIC measured after 3 hrs by Annexin V-FITC/propidium iodide staining based flow cytometry (reference value: 0.15 +/- 0.03 %); assay type: functional
Candida albicans [4] = test: Induction of apoptosis in Candida albicans SC5314 protoplasts assessed as viable cells at 1/2 MIC measured after 3 hrs by Annexin V-FITC/propidium iodide staining based flow cytometry (reference value: 96.3 %); assay type: functional
Candida albicans [5] = test: Fungicidal activity against fluconazole-susceptible Candida albicans assessed as growth inhibition by sub-culturing on Agar plate and incubated for 24 to 48 hrs; assay type: functional
Procedure, shortened: (§1)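 C. albicans clinical isolates were tested: 8 fluconazole-susceptible and 3 fluconazole-resistant. Isolates were called resistant at a fluconazole MIC ≥8 μg/mL, per CLSI 2012 interpretive guidelines. Compounds were diluted to test concentrations in 1% DMSO, which served as the negative control. Fluconazole was the positive control. Values are means per group.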

Candida albicans [6] = test: Induction of apoptosis in Candida albicans SC5314 protoplasts assessed as late apoptotic cells at 1/2 MIC measured after 3 hrs by Annexin V-FITC/propidium iodide staining based flow cytometry (reference value: 0.06 +/- 0.01 %); assay type: functional
Candida albicans [7] = test: Antifungal activity against Candida albicans SC5314 assessed as effect on fungal cell viability by measuring dead cells at MIC measured after 3 hrs by Muse cell analyzer (reference value: 1.4 %); assay type: functional
Procedure, shortened: (§2)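 Candida albicans SC5314 cells at a density of 1 × 107 were exposed to each compound at its MIC. Live and dead cells were counted with the Muse Count & Viability kit. Untreated cells were the negative control and heat-killed cells the positive control. A cell size index was run in the same assay to separate cells from debris and non-nucleated cells.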

Candida albicans [8] = test: Induction of apoptosis in Candida albicans SC5314 protoplasts assessed as early apoptotic cells at 1/2 MIC measured after 3 hrs by Annexin V-FITC/propidium iodide staining based flow cytometry (reference value: 3.47 +/- 0.26 %); assay type: functional
Candida albicans [9] = test: Antifungal activity against Candida albicans SC5314 assessed as effect on fungal cell viability by measuring live cells at MIC measured after 3 hrs by Muse cell analyzer (reference value: 98.6 %); assay type: functional
Candida albicans [10] = test: Antifungal activity against fluconazole-susceptible Candida albicans assessed as growth inhibition measured after 24 hrs by CLSI protocol based broth microdilution method; assay type: functional; procedure, shortened: as §1
Candida albicans [11] = test: Fungicidal activity against fluconazole-resistant Candida albicans assessed as growth inhibition by sub-culturing on Agar plate and incubated for 24 to 48 hrs; assay type: functional; procedure, shortened: as §1
Candida albicans [12] = test: Antifungal activity against fluconazole-resistant Candida albicans assessed as growth inhibition measured after 24 hrs by CLSI protocol based broth microdilution method; assay type: functional; procedure, shortened: as §1
Candida albicans [13] = test: Induction of DNA damage in Candida albicans SC5314 assessed as increase in TUNEL positive nuclei at 0.125 ug/ml measured after 3 hrs by TUNEL based confocal microscopy relative to control; assay type: functional
Procedure, shortened: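 SC5314 cells treated with 0.125 μg/mL amphotericin B, then TUNEL-labelled with fluorescent dUTP and counterstained with Hoechst 33342. Confocal microscopy scored TUNEL-positive (green) nuclei relative to untreated cells.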

Candida albicans [14] = test: Antifungal activity against Candida albicans SC5314 assessed as effect on fungal cell death at MIC measured after 3 hrs by Muse cell analyzer relative to control; assay type: functional; procedure, shortened: as §2

COc1ccc(/C=N/NC(=O)Cn2nnc(/C=C/c3ccccc3)n2)cc1
Activity (Candida albicans [1]): 25 - 55%
hemolysis at 3 h [2]: 10 to 40%
Activity (Candida albicans [3]): 1.78%
Activity (Candida albicans [4]): 60.9%
MFC (Candida albicans [5]): 8 µg/mL (≈ 22.1 µM)
Activity (Candida albicans [6]): 23.6%
Activity (Candida albicans [7]): 47.7%
Activity (Candida albicans [8]): 13.9%
Activity (Candida albicans [9]): 52.3%
MIC (Candida albicans [10]): 8 µg/mL (≈ 22.1 µM)
MFC (Candida albicans [11]): 16 µg/mL (≈ 44.2 µM)
MIC (Candida albicans [12]): 8 µg/mL (≈ 22.1 µM)

C[C@@H]1[C@H](O)[C@@H](C)/C=C/C=C/C=C/C=C/C=C/C=C/C=C/[C@H](O[C@@H]2O[C@H](C)[C@@H](O)[C@H](N)[C@@H]2O)C[C@@H]2O[C@](O)(C[C@@H](O)C[C@@H](O)[C@H](O)CC[C@@H](O)C[C@@H](O)CC(=O)O[C@H]1C)C[C@H](O)[C@H]2C(=O)O [AMPHOTERICIN B]
Activity (Candida albicans [13]): >90%

COc1ccc(/C=N/NC(=O)Cn2nnc(/C=C/c3ccccc3)n2)cc1OC
Activity (Candida albicans [1]): 25 - 55%
hemolysis at 3 h [2]: 10 to 40%
Activity (Candida albicans [3]): 4.55%
Activity (Candida albicans [4]): 61.4%
MFC (Candida albicans [5]): 8 µg/mL (≈ 20.4 µM)
Activity (Candida albicans [6]): 24.93%
Activity (Candida albicans [7]): 55.2%
Activity (Candida albicans [8]): 9.69%
Activity (Candida albicans [9]): 44.8%
MIC (Candida albicans [10]): 2 µg/mL (≈ 5.1 µM)
MFC (Candida albicans [11]): 8 µg/mL (≈ 20.4 µM)
MIC (Candida albicans [12]): 4 µg/mL (≈ 10.2 µM)

O/N=C/C=C/c1ccccc1
MFC (Candida albicans [5]): > 125 µg/mL
MIC (Candida albicans [10]): > 125 µg/mL

O=C(Cn1nnc(/C=C/c2ccccc2)n1)N/N=C/c1ccc(Cl)cc1
MFC (Candida albicans [5]): > 125 µg/mL
MIC (Candida albicans [10]): 64 µg/mL (≈ 174 µM)
MIC (Candida albicans [12]): 64 µg/mL (≈ 174 µM)

C(=C\c1nn[nH]n1)/c1ccccc1
MFC (Candida albicans [5]): > 125 µg/mL
MIC (Candida albicans [10]): > 125 µg/mL

NNC(=O)Cn1nnc(/C=C/c2ccccc2)n1
MFC (Candida albicans [5]): > 125 µg/mL
MIC (Candida albicans [10]): > 125 µg/mL

O=C(Cn1nnc(/C=C/c2ccccc2)n1)N/N=C/c1cccc([N+](=O)[O-])c1
Activity (Candida albicans [1]): 25 - 55%
hemolysis at 3 h [2]: 10 to 40%
Activity (Candida albicans [3]): 11.7%
Activity (Candida albicans [4]): 35.3%
MFC (Candida albicans [5]): 1 µg/mL (≈ 2.65 µM)
Activity (Candida albicans [6]): 44.65%
Activity (Candida albicans [7]): 70.4%
Activity (Candida albicans [8]): 8.23%
Activity (Candida albicans [9]): 29.6%
MIC (Candida albicans [10]): 0.25 µg/mL (≈ 0.662 µM)
MFC (Candida albicans [11]): 1 µg/mL (≈ 2.65 µM)
MIC (Candida albicans [12]): 0.5 µg/mL (≈ 1.32 µM)

N#C/C=C/c1ccccc1 [CINNAMONITRILE]
MFC (Candida albicans [5]): > 125 µg/mL
MIC (Candida albicans [10]): > 125 µg/mL
MFC (Candida albicans [11]): > 125 µg/mL
MIC (Candida albicans [12]): > 125 µg/mL

CCOc1ccc(/C=N/NC(=O)Cn2nnc(/C=C/c3ccccc3)n2)cc1
Activity (Candida albicans [1]): 25 - 55%
hemolysis at 3 h [2]: 10 to 40%
Activity (Candida albicans [3]): 2.44%
Activity (Candida albicans [4]): 59.9%
MFC (Candida albicans [5]): 8 µg/mL (≈ 21.3 µM)
Activity (Candida albicans [6]): 27.92%
Activity (Candida albicans [7]): 53.6%
Activity (Candida albicans [8]): 10.49%
Activity (Candida albicans [9]): 46.4%
MIC (Candida albicans [10]): 4 µg/mL (≈ 10.6 µM)
MFC (Candida albicans [11]): 8 µg/mL (≈ 21.3 µM)
MIC (Candida albicans [12]): 8 µg/mL (≈ 21.3 µM)

O=C(Cn1nnc(/C=C/c2ccccc2)n1)N/N=C/c1ccccc1
MFC (Candida albicans [5]): > 125 µg/mL
MIC (Candida albicans [10]): 125 µg/mL (≈ 376 µM)
MIC (Candida albicans [12]): 125 µg/mL (≈ 376 µM)

O=C(Cn1nnc(/C=C/c2ccccc2)n1)N/N=C/c1ccccc1Cl
MFC (Candida albicans [5]): > 125 µg/mL
MIC (Candida albicans [10]): 64 µg/mL (≈ 174 µM)
MIC (Candida albicans [12]): 125 µg/mL (≈ 341 µM)

O=C(Cn1nnc(/C=C/c2ccccc2)n1)N/N=C/c1ccc([N+](=O)[O-])cc1
Activity (Candida albicans [1]): 25 - 55%
hemolysis at 3 h [2]: 10 to 40%
Activity (Candida albicans [3]): 9.8%
Activity (Candida albicans [4]): 33.8%
Activity (Candida albicans [14]): >75%
MFC (Candida albicans [5]): 1 µg/mL (≈ 2.65 µM)
Activity (Candida albicans [6]): 48.3%
Activity (Candida albicans [7]): 77.2%
Activity (Candida albicans [8]): 8.21%
Activity (Candida albicans [9]): 22.8%
MIC (Candida albicans [10]): 0.125 µg/mL (≈ 0.331 µM)
MFC (Candida albicans [11]): 1 µg/mL (≈ 2.65 µM)
MIC (Candida albicans [12]): 0.5 µg/mL (≈ 1.32 µM)

OC(Cn1cncn1)(Cn1cncn1)c1ccc(F)cc1F [FLUCONAZOLE]
MIC (Candida albicans [10]): 0.25 µg/mL (≈ 0.816 µM)
MIC (Candida albicans [12]): 16 µg/mL (≈ 52.2 µM)

Cc1ccc(/C=N/NC(=O)Cn2nnc(/C=C/c3ccccc3)n2)cc1
Activity (Candida albicans [1]): 25 - 55%
hemolysis at 3 h [2]: 10 to 40%
Activity (Candida albicans [3]): 3.7%
Activity (Candida albicans [4]): 71.3%
MFC (Candida albicans [5]): 16 µg/mL (≈ 46.2 µM)
Activity (Candida albicans [6]): 15.6%
Activity (Candida albicans [7]): 44.2%
Activity (Candida albicans [8]): 10.18%
Activity (Candida albicans [9]): 55.8%
MIC (Candida albicans [10]): 16 µg/mL (≈ 46.2 µM)
MFC (Candida albicans [11]): 16 µg/mL (≈ 46.2 µM)
MIC (Candida albicans [12]): 16 µg/mL (≈ 46.2 µM)

CCOC(=O)Cn1nnc(/C=C/c2ccccc2)n1
MFC (Candida albicans [5]): > 125 µg/mL
MIC (Candida albicans [10]): > 125 µg/mL

O=C(Cn1nnc(/C=C/c2ccccc2)n1)N/N=C/c1ccccc1[N+](=O)[O-]
Activity (Candida albicans [1]): 25 - 55%
hemolysis at 3 h [2]: 10 to 40%
Activity (Candida albicans [3]): 1.98%
Activity (Candida albicans [4]): 48.3%
MFC (Candida albicans [5]): 4 µg/mL (≈ 10.6 µM)
Activity (Candida albicans [6]): 36.34%
Activity (Candida albicans [7]): 59.6%
Activity (Candida albicans [8]): 13.37%
Activity (Candida albicans [9]): 40.4%
MIC (Candida albicans [10]): 0.5 µg/mL (≈ 1.32 µM)
MFC (Candida albicans [11]): 4 µg/mL (≈ 10.6 µM)
MIC (Candida albicans [12]): 0.5 µg/mL (≈ 1.32 µM)
